Results reported in ChEMBL document CHEMBL3526151, “Reversible disulfide formation of the glutamate carboxypeptidase II inhibitor E2072 results in prolonged systemic exposures in vivo” (Drug Metab Dispos, 2012).

How the values were obtained:
Format in all cases: ADME, organism-based
[1] = Cmax in Sprague-Dawley rat at 5 mg/kg, iv by LC-MS/MS analysis; parameters: dose 5 mg/kg, route intravenous; settings: in vivo
Procedure, shortened: (§1)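 Male Sprague-Dawley rats (n = 5) given the homodisulfide intravenously at 5 mg/kg. Blood collected up to 7 days into heparin/NEM tubes. Plasma analyzed by LC-MS/MS for both monomer and dimer. Noncompartmental AUC, Cl and Vd calculated. Mean ± S.D.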

[2] = AUC(0 to infinity) in Sprague-Dawley rat at 5 mg/kg, iv by LC-MS/MS analysis; parameters: dose 5 mg/kg, route intravenous, time infinity; settings: plasma; procedure, shortened: as §1
[3] = Clearance in Sprague-Dawley rat at 5 mg/kg, iv by LC-MS/MS analysis; parameters: dose 5 mg/kg, route intravenous; settings: in vivo; procedure, shortened: as §1
[4] = Elimination half life in Sprague-Dawley rat at 5 mg/kg, iv by LC-MS/MS analysis; parameters: dose 5 mg/kg, route intravenous; settings: in vivo, read-out: beta t1/2 (converted)
Procedure, shortened: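 Male Sprague-Dawley rats received a single IV dose of either 10 mg/kg parent drug (n = 6) or 5 mg/kg homodisulfide (n = 5), in 50 mM HEPES-buffered saline, pH 7.4. Blood was collected into NEM-containing heparinized tubes for up to 7 days. Parent drug and homodisulfide in plasma were quantified by LC-MS/MS. Terminal t1/2β was calculated as 0.693/λz.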

[5] = Volume of distribution in Sprague-Dawley rat at 5 mg/kg, iv by LC-MS/MS analysis; parameters: dose 5 mg/kg, route intravenous; settings: in vivo
[6] = AUC(0 to last) in Sprague-Dawley rat at 5 mg/kg, iv by LC-MS/MS analysis; parameters: time 0 - last, dose 5 mg/kg, route intravenous; settings: plasma; procedure, shortened: as §1
[7] = Tmax in Sprague-Dawley rat at 5 mg/kg, iv by LC-MS/MS analysis; parameters: dose 5 mg/kg, route intravenous; settings: in vivo

**Q.** With `O=C(O)c1cccc(-c2cccc(CCSSCCc3cccc(-c4cccc(C(=O)O)c4)c3C(=O)O)c2C(=O)O)c1` as the molecule, how does the Cmax [1] read?
**A.** 104 µg/mL

**Q.** And the AUC(0-inf) [2]?
**A.** 3540 µg·h/mL

**Q.** What about the clearance [3] of the same molecule?
**A.** 1.5 mL/h/kg

**Q.** And the half-life [4]?
**A.** 101 h

**Q.** What about the Vd [5] of the same molecule?
**A.** 209 L/kg

**Q.** And the AUC(0-t) [6]?
**A.** 2490 µg·h/mL

**Q.** And the Tmax [7]?
**A.** 6.6 min
